According to ChEMBL document CHEMBL1122354, “Synthesis and antiarrhythmic activity of new [(dialkylamino)alkyl]pyridylacetamides” (1983):
Active and inactive are the calls of the source. The rule behind the calls is not given here.

What was measured:
[1] = test system: Canis familiaris; test: (§1) Intracardiac conduction in anesthetized dogs, measured as HV; HV being the conduction time in specific intraventricular tissue; format: functional, Canis lupus familiaris, Cardiac ventricle; set-up: concentration or dose not given beside the values
Summary of the method: (§2)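 Mongrel dogs under sodium pentobarbital anesthesia. His bundle electrogram recorded via left heart catheterization. His potentials recorded before dosing and 5 and 15 min after each intravenous dose, at different pacing rates. SH (stimulus to His deflection) and HV intervals measured.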

[2] = test system: Canis familiaris; test: Antiarrhythmic potential in conscious dogs; value ranges from +80 to +360; format: functional, Canis lupus familiaris, Heart
Summary of the method: (§3)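 Mongrel dogs with experimental myocardial infarction, conscious, with ventricular tachycardia or runs of VT. Dosed 50 mg/kg orally as solution in distilled water or acacia gum during the acute phase (16–36 h). Positive response means ≥60% suppression of ventricular arrhythmias or induction of sinus rhythm. The duration of effect was recorded in min.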

[3] = test system: Canis familiaris; test: Intracardiac conduction in anesthetized dogs, measured as SH; SH being the atrial His bundle conduction time; format: functional, Canis lupus familiaris, Atrioventricular bundle; summary of the method: as §2
[4] = test system: Canis familiaris; test: Antiarrhythmic potential in conscious dogs;Value ranges from +27 to +280; format: functional, Canis lupus familiaris, Heart; summary of the method: as §3
[5] = test system: Canis familiaris; test: Intracardiac conduction in anesthetized dogs, measured as SH; SH being the atrial His bundle conduction time; Value ranges from +20 to +70; format: functional, Canis lupus familiaris, Atrioventricular bundle; summary of the method: as §2
[6] = test system: Canis familiaris; test: Intracardiac conduction in anesthetized dogs, measured as HV; HV being the conduction time in specific intraventricular tissue; Value ranges from 20-33; format: functional, Canis lupus familiaris, Cardiac ventricle; summary of the method: as §2
[7] = test system: Canis familiaris; test: Antiarrhythmic potential in conscious dogs; the value ranges from +30 to +60; format: functional, Canis lupus familiaris, Heart
[8] = test system: Canis familiaris; test: Intracardiac conduction in anesthetized dogs, measured as HV; HV being the conduction time in specific intraventricular tissue; value ranges from +45 to +100; format: functional, Canis lupus familiaris, Cardiac ventricle; summary of the method: as §2
[9] = test system: Canis familiaris; test: Antiarrhythmic potential in conscious dogs; value ranges from +45 to +360; format: functional, Canis lupus familiaris, Heart; summary of the method: as §3
[10] = test system: Canis familiaris; test: Intracardiac conduction in anesthetized dogs, measured as SH; SH being the atrial His bundle conduction time; value ranges from +40 to +100; format: functional, Canis lupus familiaris, Atrioventricular bundle; summary of the method: as §2
[11] = test system: Canis familiaris; test: as §1; format: functional, Canis lupus familiaris, Cardiac ventricle; summary of the method: as §2
[12] = test system: Canis familiaris; test: Antiarrhythmic potential in conscious dogs; inactive.; format: functional, organism-based; conditions: Canis lupus familiaris; Heart; summary of the method: as §3
[13] = test system: Canis familiaris; test: Intracardiac conduction in anesthetized dogs, measured as SH; SH being the atrial His bundle conduction time; Value ranges from +0 to +10; format: functional, Canis lupus familiaris, Atrioventricular bundle; summary of the method: as §2
[14] = test system: Canis familiaris; test: Antiarrhythmic potential in conscious dogs; the value ranges from +8 to +-240; format: functional, Canis lupus familiaris, Heart; summary of the method: as §3
[15] = test system: Canis familiaris; test: Antiarrhythmic potential in conscious dogs; value ranges from +50 to +60; format: functional, Canis lupus familiaris, Heart; summary of the method: as §3
[16] = test system: Canis familiaris; test: Antiarrhythmic potential in conscious dogs was calculated and found that after 60 minutes the dogs died.; format: functional, Canis lupus familiaris, Heart
[17] = test system: Canis familiaris; test: Antiarrhythmic potential in conscious dogs; value ranges from +120 to +380; format: functional, Canis lupus familiaris, Heart; summary of the method: as §3
[18] = test system: Canis familiaris; test: Intracardiac conduction in anesthetized dogs, measured as SH; SH being the atrial His bundle conduction time value ranges from +15 to +35; format: functional, Canis lupus familiaris, Atrioventricular bundle; summary of the method: as §2
[19] = test system: Canis familiaris; test: Intracardiac conduction in anesthetized dogs, measured as HV; HV being the conduction time in specific intraventricular tissue value ranges from +20 to +30; format: functional, Canis lupus familiaris, Cardiac ventricle; summary of the method: as §2
[20] = test system: Canis familiaris; test: Antiarrhythmic potential in conscious dogs; value ranges from 210-270; format: functional, Canis lupus familiaris, Heart; summary of the method: as §3
[21] = test system: Canis familiaris; test: Intracardiac conduction in anesthetized dogs, measured as SH; SH being the atrial His bundle conduction time; value ranges from +30 to +-55; format: functional, Canis lupus familiaris, Atrioventricular bundle; summary of the method: as §2
[22] = test system: Canis familiaris; test: Antiarrhythmic potential in conscious dogs; was tested and found that after 90 min the dogs died.; format: functional, Canis lupus familiaris, Heart
[23] = test system: Canis familiaris; test: Intracardiac conduction in anesthetized dogs, measured as SH; SH being the atrial His bundle conduction time; Value ranges from +8 to +100; format: functional, Canis lupus familiaris, Atrioventricular bundle; summary of the method: as §2
[24] = test system: Canis familiaris; test: Intracardiac conduction in anesthetized dogs, measured as HV; HV being the conduction time in specific intraventricular tissue; value ranges from + 60 to+135; format: functional, Canis lupus familiaris, Cardiac ventricle; summary of the method: as §2
[25] = test system: Canis familiaris; test: Intracardiac conduction in anesthetized dogs, measured as HV; HV being the conduction time in specific intraventricular tissue; value ranges from +2 to +-50; format: functional, Canis lupus familiaris, Cardiac ventricle; summary of the method: as §2
[26] = test system: Canis familiaris; test: Antiarrhythmic potential in conscious dogs; value ranges from +190 to +270; format: functional, Canis lupus familiaris, Heart; summary of the method: as §3
[27] = test system: Canis familiaris; test: Intracardiac conduction in anesthetized dogs, measured as SH; SH being the atrial His bundle conduction time; value ranges from +10 to +50; format: functional, Canis lupus familiaris, Atrioventricular bundle; summary of the method: as §2
[28] = test system: Canis familiaris; test: Antiarrhythmic potential in conscious dogs; value ranges from +20 to +270; format: functional, Canis lupus familiaris, Heart; summary of the method: as §3
[29] = test system: Canis familiaris; test: Intracardiac conduction in anesthetized dogs, measured as SH; SH being the atrial His bundle conduction time; value ranges from +15 to +20; format: functional, Canis lupus familiaris, Atrioventricular bundle; summary of the method: as §2
[30] = test system: Canis familiaris; test: Intracardiac conduction in anesthetized dogs, measured as HV; HV being the conduction time in specific intraventricular tissue; value ranges from +25 to +30; format: functional, Canis lupus familiaris, Cardiac ventricle; summary of the method: as §2
[31] = test system: Canis familiaris; test: Intracardiac conduction in anesthetized dogs, measured as SH; SH being the atrial His bundle conduction time; value ranges from +50 to +85; format: functional, Canis lupus familiaris, Atrioventricular bundle; summary of the method: as §2
[32] = test system: Canis familiaris; test: Intracardiac conduction in anesthetized dogs, measured as HV; HV being the conduction time in specific intraventricular tissue; value ranges from 35-80; format: functional, Canis lupus familiaris, Cardiac ventricle; summary of the method: as §2
[33] = test system: Canis familiaris; test: Antiarrhythmic potential in conscious dogs; format: functional, Canis lupus familiaris, Heart; summary of the method: as §3
[34] = test system: Canis familiaris; test: Intracardiac conduction in anesthetized dogs, measured as SH; SH being the atrial His bundle conduction time; value ranges from +4 to +-85; format: functional, Canis lupus familiaris, Atrioventricular bundle; summary of the method: as §2
[35] = test system: Canis familiaris; test: Antiarrhythmic potential in conscious dogs; Inactive.; format: functional, organism-based; conditions: Canis lupus familiaris; Heart; summary of the method: as §3
[36] = test system: Canis familiaris; test: Intracardiac conduction in anesthetized dogs, measured as HV; HV being the conduction time in specific intraventricular tissue; value ranges from +100 to +210; format: functional, Canis lupus familiaris, Cardiac ventricle; summary of the method: as §2
[37] = test system: Canis familiaris; test: Intracardiac conduction in anesthetized dogs, measured as SH; SH being the atrial His bundle conduction time; value ranges from +70 to +120; format: functional, Canis lupus familiaris, Atrioventricular bundle; summary of the method: as §2
[38] = test system: Canis familiaris; test: Antiarrhythmic potential in conscious dogs; value ranges from +155 to +300; format: functional, Canis lupus familiaris, Heart; summary of the method: as §3
[39] = test system: Canis familiaris; test: Intracardiac conduction in anesthetized dogs, measured as HV; HV being the conduction time in specific intraventricular tissue; value ranges from +0 to +30; format: functional, Canis lupus familiaris, Cardiac ventricle; summary of the method: as §2
[40] = test system: Canis familiaris; test: Antiarrhythmic potential in conscious dogs; value ranges from +165 to +405; format: functional, Canis lupus familiaris, Heart; summary of the method: as §3
[41] = test system: Canis familiaris; test: Intracardiac conduction in anesthetized dogs, measured as SH; SH being the atrial His bundle conduction time; value ranges from +25 to +30; format: functional, Canis lupus familiaris, Atrioventricular bundle; summary of the method: as §2

## CC(C)N(CCC(C(N)=O)(c1ccccn1)C(C)C)C(C)C (stereo unspecified)
[1]
  Variation/Control: 0%
[2]
  Actual duraction: 360 min
[3]
  Variation/Control: 10%

## CCC(CC)C(CCN(C(C)C)C(C)C)(C(N)=O)c1ccccn1 (stereo unspecified)
[4]
  Actual duraction: 280 min
[5]
  Variation/Control: 70%
[6]
  Variation/Control: 33%

## CC(C)N(CCC(C(N)=O)(c1ccccc1)c1ccccn1)C(C)C (stereo unspecified) [DISOPYRAMIDE]
[7]
  Actual duraction: 60 min

## CC(C)N(CCC(CC1CCCCC1)(C(N)=O)c1ccccn1)C(C)C (stereo unspecified)
[8]
  Variation/Control: 100%
[9]
  Actual duraction: 360 min
[10]
  Variation/Control: 100%

## CC(C)CC(CCN1CCOCC1)(C(N)=O)c1ccccn1 (stereo unspecified)
[11]
  Variation/Control: 0%
[12]
  Actual duraction: inactive
[13]
  Variation/Control: 10%

## CC(C)CC(CCN(C(C)C)C(C)C)(C(N)=O)c1ccncc1 (stereo unspecified)
[1]
  Variation/Control: 45%
[3]
  Variation/Control: 110%
[14]
  Actual duraction: 240 min

## C=C[C@H]1CN2CC[C@H]1C[C@@H]2[C@@H](O)c1ccnc2ccc(OC)cc12 [QUINIDINE]
[15]
  Actual duraction: 60 min

## CC(C)CC(CCN(C1CCCCC1)C1CCCCC1)(C(N)=O)c1ccccn1 (stereo unspecified)
[1]
  Variation/Control: 75%
[3]
  Variation/Control: 45%
[16]
  Actual duraction: 60 min

## CC(C)N(CCC(C(N)=O)c1ccccn1)C(C)C (stereo unspecified)
[12]
  Actual duraction: inactive
[1]
  Variation/Control: 0%
[3]
  Variation/Control: 0%

## CC(C)CC(CCN(C(C)C)C(C)C)(C(N)=O)c1ccccn1 (stereo unspecified) [PENTISOMIDE]
[17]
  Actual duraction: 380 min
[18]
  Variation/Control: 35%
[19]
  Variation/Control: 30%

## CC(C)N(CCC(C(N)=O)(c1ccccn1)C1CCCCC1)C(C)C (stereo unspecified)
[20]
  Actual duraction: 270 min
[1]
  Variation/Control: 40%
[21]
  Variation/Control: 55%

## CCC(C)N(CCC(CC(C)C)(C(N)=O)c1ccccn1)C(C)CC (stereo unspecified)
[22]
  Actual duraction: 90 min
[23]
  Variation/Control: 100%
[24]
  Variation/Control: 135%

## CC(C)CCC(CCN(C(C)C)C(C)C)(C(N)=O)c1ccccn1 (stereo unspecified)
[25]
  Variation/Control: 50%
[26]
  Actual duraction: 270 min
[27]
  Variation/Control: 50%

## CC(C)CC(CCN1C(C)CCCC1C)(C(N)=O)c1ccccn1 (stereo unspecified)
[28]
  Actual duraction: 270 min
[29]
  Variation/Control: 20%
[30]
  Variation/Control: 30%

## CC(C)N(CCC(Cc1ccccc1)(C(N)=O)c1ccccn1)C(C)C (stereo unspecified)
[12]
  Actual duraction: inactive
[31]
  Variation/Control: 85%
[32]
  Variation/Control: 80%

## CC(C)CC(CCN(C(C)C)C(C)C)(C(N)=O)c1cccnc1 (stereo unspecified)
[11]
  Variation/Control: 25%
[33]
  Actual duraction: 45 min
[3]
  Variation/Control: 20%

## CC(C)CC(CCN(C(C)C)C1CCCCC1)(C(N)=O)c1ccccn1 (stereo unspecified)
[33]
  Actual duraction: 300 min
[1]
  Variation/Control: 50%
[34]
  Variation/Control: 85%

## CCCN(CCC)CCC(CC(C)C)(C(N)=O)c1ccccn1 (stereo unspecified)
[35]
  Actual duraction: inactive
[1]
  Variation/Control: 0%
[3]
  Variation/Control: 20%

## CCC(C)C(CCN(C(C)C)C(C)C)(C(N)=O)c1ccccn1 (stereo unspecified)
[33]
  Actual duraction: 240 min
[1]
  Variation/Control: 30%
[3]
  Variation/Control: 0%

## CCCCCC(CCN(C(C)C)C(C)C)(C(N)=O)c1ccccn1 (stereo unspecified)
[33]
  Actual duraction: 180 min
[36]
  Variation/Control: 210%
[37]
  Variation/Control: 120%

## CCC(CCN(C(C)C)C(C)C)(C(N)=O)c1ccccn1 (stereo unspecified)
[38]
  Actual duraction: 300 min
[1]
  Variation/Control: 0%
[3]
  Variation/Control: 20%

## CCN(CC)CCC(CC(C)C)(C(N)=O)c1ccccn1 (stereo unspecified)
[12]
  Actual duraction: inactive
[1]
  Variation/Control: 0%
[3]
  Variation/Control: 15%

## CCCC(CCN(C(C)C)C(C)C)(C(N)=O)c1ccccn1 (stereo unspecified)
[11]
  Variation/Control: 0%
[33]
  Actual duraction: 35 min
[3]
  Variation/Control: 15%

## CC(C)CC(CCCN(C(C)C)C(C)C)(C(N)=O)c1ccccn1 (stereo unspecified)
[11]
  Variation/Control: 0%
[33]
  Actual duraction: 30 min
[3]
  Variation/Control: 15%

## CC(C)N(CCC(CC(C)(C)C)(C(N)=O)c1ccccn1)C(C)C (stereo unspecified)
[39]
  Variation/Control: 30%
[40]
  Actual duraction: 405 min
[41]
  Variation/Control: 30%
